According to ChEMBL document CHEMBL2062417, “Biotinylated quercetin as an intrinsic photoaffinity proteomics probe for the identification of quercetin target proteins” (Bioorg Med Chem, 2011):
Calls of active or inactive are those of the source. The rule behind the calls is not given here.

Molecular target: RuvB-like 2 (Homo sapiens) (UniProt Q9Y230)
Experiment: Binding affinity to RUVBL2 in human Jurkat cells at 150 uM followed by UV irradiation for 30 mins with Wood's glass filtered medium pressure mercury arc light after cell lysis measured after denaturing wash by SDS-PAGE based pull down assay
Summary of the method: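 Jurkat cells were grown in RPMI with 10% FBS (about 15×10^6 cells) and treated 2 h with 150 μM BioQ in 3% aqueous DMSO. They were heat-shocked at 43 °C for 30 min, recovered 1 h at 37 °C, and UV-irradiated (320–400 nm, peak 365 nm, 30 min, 4 °C) before or after sonication lysis. Streptavidin-agarose capture ran 1 h. Beads were washed ≥3× with lysis buffer or 2% SDS Tris pH 7.4, boiled, run on 12% SDS-PAGE and silver-stained.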

RuvB-like 2 (Homo sapiens), sequence (Q9Y230 whole entry): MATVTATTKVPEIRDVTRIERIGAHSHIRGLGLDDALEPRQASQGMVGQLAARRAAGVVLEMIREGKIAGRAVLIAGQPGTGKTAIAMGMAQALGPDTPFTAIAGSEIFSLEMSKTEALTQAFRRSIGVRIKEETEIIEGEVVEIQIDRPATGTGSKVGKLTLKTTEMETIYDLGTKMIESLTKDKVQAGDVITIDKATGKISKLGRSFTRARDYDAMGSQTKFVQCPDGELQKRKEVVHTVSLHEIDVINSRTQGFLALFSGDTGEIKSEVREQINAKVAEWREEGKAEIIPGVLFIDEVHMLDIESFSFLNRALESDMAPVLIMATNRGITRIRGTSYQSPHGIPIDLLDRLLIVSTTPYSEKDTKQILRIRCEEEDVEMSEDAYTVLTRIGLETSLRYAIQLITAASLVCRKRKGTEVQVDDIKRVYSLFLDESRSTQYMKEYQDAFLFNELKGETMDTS

Activity: Active
SMILES: O=C(CCCC[C@@H]1SC[C@@H]2NC(=O)N[C@@H]21)NCCOCCOCCNC(=O)COc1cc(O)c2c(=O)c(O)c(-c3ccc(O)c(O)c3)oc2c1
